Reference: ChEMBL document CHEMBL3826876, “Toward the Development of Specific G-Quadruplex Binders: Synthesis, Biophysical, and Biological Studies of New Hydrazone Derivatives” (J Med Chem, 2016)
Calls of active or inactive are those of the source. The rule behind the calls is not given here.

Legend:
[1] = Induction of parallel G-quadruplex formation in synthetic unfolded c-KIT2 DNA assessed as increase in molar ellipticity after 10 mins in absence of metal cation by circular dichroism titration method
Procedure, shortened: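 CD titration without metal ions: unfolded oligonucleotide 12-15 µM in 50 mM Tris; ligand added in 0.5 equiv steps, spectrum recorded 10 min after each addition at 20 °C, 230-360 nm, 3 scans averaged.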

[2] = organism: Homo sapiens; assay: Binding affinity to human 5'-FAM/3'-TAMRA labeled telomere 21 G-quadruplex DNA assessed as increase in melting temperature by FRET assay
Procedure, shortened: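 FRET melting screen in 60 mM potassium cacodylate pH 7.4, labelled probe 400 nM annealed at 85 °C for 10 min; ligands at various concentrations up to 20 µM, diluted from 10 mM DMSO stock via 10 mM HCl. Excitation 450-495 nm, emission 515-545 nm, 30-100 °C in 0.5 °C steps with 30 s hold; ΔTm by curve fitting, triplicate.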

[3] = Binding affinity to synthetic c-KIT2 G-quadruplex DNA assessed as increase in thermal stability in presence of 20 mM KCl buffer by circular dichroism spectroscopic analysis
Procedure, shortened: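 CD melting in 5 mM potassium phosphate, 20 mM KCl, 10 µM folded G4, heated 20-100 °C at 1 °C/min; ligand:DNA ratios 1:1, 2:1 and 4:1 compared; Tm from curve fit.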

[4] = Binding affinity to synthetic telomere 23 parallel G-quadruplex DNA assessed as change in melting temperature at 4 mol equiv in presence of 100 mM KCl buffer by circular dichroism spectroscopic analysis
Procedure, shortened: (§1)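 CD melting, 20-100 °C at 1 °C/min, signal at 264 (parallel), 290 (antiparallel) or 280 nm (duplex). G4 DNA 10 µM or duplex 15 µM, folded by heating at 90 °C 5 min and slow cooling, in 10 mM potassium phosphate (c-kit1, Tel23, Tel26) or lithium phosphate (Tel23-p, ds12) pH 7.0 with 100 mM KCl. Ligand 4 equiv; Tm by curve fit, ΔTm vs DNA alone; duplicate average.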

[5] = test system: U2OS; assay: Cytotoxicity against human U2OS cells assessed as cell killing after 1 hr by MTT assay; assay type: functional, cell-based
Procedure, shortened: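 U2OS and HCT116 in DMEM with 10% FBS, 1% L-glutamine, seeded at 40000 cells/ml; 24 h later exposed for 1 h or 24 h, then drug-free medium 1-2 days. MTT 1 h at 37 °C, DMSO solubilisation, absorbance 595 nm. IC50 by linear regression; two independent experiments in triplicate, mean ± SE.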

[6] = Binding affinity to synthetic self-complementary DNA 12-mer duplex assessed as change in melting temperature at 4 mol equiv in presence of 100 mM KCl buffer by circular dichroism spectroscopic analysis; procedure, shortened: as §1
[7] = Effect on synthetic telomere 23 G-quadruplex DNA topology at 4 mol equiv by circular dichroism spectroscopic analysis
Procedure, shortened: (§2)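 CD spectra at 20 °C, 230-360 nm, 3 scans averaged, baseline subtracted; 10 µM G4 or 15 µM duplex in potassium- or lithium-phosphate pH 7.0 buffers with 100 mM KCl (c-kit2, c-myc: 5 mM potassium phosphate, 20 mM KCl); ligand 4 molar equiv added to folded DNA from 6 mM DMSO stock.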

[8] = Effect on synthetic c-KIT2 G-quadruplex DNA topology at 4 mol equiv by circular dichroism spectroscopic analysis; procedure, shortened: as §2
[9] = Effect on synthetic self-complementary DNA 12-mer duplex topology at 4 mol equiv in presence of K+ ions by circular dichroism spectroscopic analysis; procedure, shortened: as §2
[10] = Binding affinity to human 5'-FAM/3'-TAMRA labeled telomere 21 parallel G-quadruplex DNA (unknown origin) assessed as change in melting temperature at 4:1 ligand:DNA ratio in presence of 100 mM KCl buffer by FRET assay
Procedure, shortened: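 FRET melting of FAM/TAMRA-labelled G4 oligos (400 nM, annealed 85 °C 10 min) with ligand at 4 equiv, same buffers as CD (20 mM KCl for c-kit2 and c-myc; 100 mM KCl for telomeric parallel form, annealed at high concentration). Excitation 450-495 nm, emission 515-545 nm, read every 0.5 °C over 30-100 °C; ΔTm by curve fit; duplicate runs averaged.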

[11] = Binding affinity to 5' and 3'-terminal G-tetrads of synthetic MYC22 G14T/G23T double mutant G-quadruplex DNA in presence of 70 mM KCl solution by NMR spectroscopic analysis
Procedure, shortened: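 1H NMR titration at 25 °C, 700 MHz, water-suppressed 1D spectra; DNA 0.2-0.5 mM strand in H2O/D2O 9:1. Myc22 in 25 mM KH2PO4, 70 mM KCl, 0.2 mM EDTA, pH 7.0; c-kit2 T12/T21 in 5 mM KH2PO4, 20 mM KCl, 0.2 mM EDTA, pH 6.8. Ligand in DMSO-d6 added stepwise into the tube; imino proton shifts followed.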

## Br.O=Cc1c(-c2ccccc2)nc2n1ccc1nc(-c3ccccc3)c(/C=N/NC3=NCCN3)n12
[1]
  Activity: inactive
[2]
  Activity: Active
[3]
  Activity: Dose-dependent effect
[4]
  ΔTm: 9.1 °C
[5]
  IC50: 5.73 µM
[6]
  ΔTm: -0.8 °C
[7]
  Activity: inactive
[8]
  Activity: inactive
[9]
  Activity: inactive
[10]
  ΔTm: 7 °C
[11]
  Activity: Active
